# Experimental data collected from several papers.
# Each line is one published result; the experiments were not run side by side. pEC50: −log10 of the molar value.
# Effect on: cell growth or viability
Compound,cell line,technique,concentration,time,endpoint,value
O=C(/C=C/c1cccc(C(=O)NO)c1)NO,HBL1,ATP luminescence,0.5 µM,5 days,viability,89.6%
CCOC(=O)c1ccc(-c2nn(Cc3ccccc3)c3ccccc23)o1,RBE,ATP luminescence,46 µM,72 h,inhibition,35%
CC(=O)ON=C1C=CC(=C(C#N)c2ccccc2)C=C1,human Fibroblast,MTT,,72 h,IC50,19.6 µg/mL
CCN(Cc1c(F)cccc1F)c1ccc(CO)c(Cl)c1,RBE,ATP luminescence,46 µM,72 h,inhibition,57%
Cc1n[nH]c2ccc3nc(-c4ccc(C(=O)N(C)CCN(C)C)nc4)c4c(c3c12)CCCCC4,MV4-11,resazurin,,72 h,GI50,1.1 µM
O=C(NO)c1ccc(CC(=O)N(CCO)c2ccccc2)cc1,HBL1,ATP luminescence,0.1 µM,5 days,viability,103%
CNCCC(=O)Nc1ccccc1/N=c1\cc(-c2ccc3nc(N)oc3c2)oc2ccccc12,MDA-MB-468,CCK-8,1 µM,,inhibition,40.6%
O=C(NC1CC1)c1ccc(-c2nc3ccc4[nH]ncc4c3c3c2CCCC3)cc1,MV4-11,resazurin,,72 h,GI50,0.481 µM
Oc1cccc(-c2nc(N3CCOCC3)c3oc4ncccc4c3n2)c1,MDA-MB-468,CCK-8,1 µM,,inhibition,2.69%
CN(C)CCNC(=O)c1ccc(-c2nc3ccc4[nH]ncc4c3c3c2CCCCC3)cc1,MV4-11,resazurin,,72 h,GI50,0.025 µM
OCc1ccc(-c2nn(Cc3ccccc3)c3ccncc23)o1,RBE,ATP luminescence,46 µM,72 h,inhibition,47%
C[C@H](N)C(=O)Nc1ccccc1/N=c1\cc(-c2ccc3c(c2)OCCO3)oc2c([N+](=O)[O-])cccc12,MDA-MB-468,CCK-8,1 µM,,inhibition,1.9%
O=C(CCCCCCSc1ccc2ccccc2c1)NO,HBL1,ATP luminescence,0.1 µM,5 days,viability,112%
Nc1ccccc1/N=c1\cc(-c2ccc3c(c2)OCO3)oc2ccccc12,MDA-MB-468,CCK-8,1 µM,,inhibition,5.28%
CN(C)CCNC(=O)c1ccc(-c2nc3ccc4[nH]ncc4c3c3c2CC(C)(C)CC3)cc1,MV4-11,resazurin,,72 h,GI50,0.08 µM
CCN(Cc1ccccc1)c1ccc(CO)c(Cl)c1,RBE,ATP luminescence,46 µM,72 h,inhibition,57%
Cc1n[nH]c2ccc3nc(-c4ccc(C(=O)N(C)CCN(C)C)cn4)c4c(c3c12)CCCCC4,MV4-11,resazurin,,72 h,GI50,0.713 µM
NCCC(=O)Nc1ccccc1/N=c1\cc(-c2ccc3c(c2)OCO3)oc2ccccc12,MDA-MB-468,CCK-8,1 µM,,inhibition,19.2%
C[C@H](Nc1ccc2c(c1)OCCn1cc(N3C(=O)OC[C@H]3C(F)F)nc1-2)C(N)=O,MFE-280,ATP luminescence,,5 days,pEC50,7.38
CN(C)CC1(NC(=O)c2ccc(-c3nc4ccc5[nH]ncc5c4c4c3CCCC4)cc2)CC1,MV4-11,resazurin,,72 h,GI50,0.536 µM
CCN(Cc1cccc(Cl)c1)c1ccc(CO)c(Cl)c1,RBE,ATP luminescence,46 µM,72 h,inhibition,59%
NCCC(=O)Nc1ccccc1/N=c1\cc(-c2ccc3oc(N)nc3c2)oc2ccccc12,MDA-MB-468,CCK-8,1 µM,,inhibition,59.8%
O=C(Nc1ccc(Cl)cc1)C1CCCN(C(=O)c2cc(C(F)(F)F)cc(C(F)(F)F)c2)C1 (racemic),HBL1,ATP luminescence,0.5 µM,5 days,viability,98.8%
NCCC(=O)Nc1ccccc1/N=c1\cc(-c2ccc3nc(N)oc3c2)oc2ccccc12,MDA-MB-468,CCK-8,1 µM,,inhibition,47.2%
CC(=O)OC[C@H]1O[C@@H](n2cnc(N)nc2=O)[C@H](OC(C)=O)[C@@H]1OC(C)=O,HBL1,ATP luminescence,0.5 µM,5 days,viability,111%
OCc1ccc(-c2nn(Cc3ccccn3)c3ccccc23)o1,RBE,ATP luminescence,46 µM,72 h,inhibition,70%
NCCCC(=O)Nc1ccccc1/N=c1\cc(-c2ccc3c(c2)OCO3)oc2ccccc12,MDA-MB-468,CCK-8,1 µM,,inhibition,8.13%
O=C(Nc1cccc(Br)c1)c1cccc(S(=O)(=O)N2CCCCCC2)c1,HBL1,ATP luminescence,0.1 µM,5 days,viability,134%
CN(C)CCNC(=O)c1ccc(-c2nc3ccc4[nH]ncc4c3c3c2CCCC3)s1,MV4-11,resazurin,,72 h,GI50,0.157 µM
COCCN(Cc1ccc(F)cc1)c1ccc(CO)c(Cl)c1,RBE,ATP luminescence,46 µM,72 h,inhibition,75%
O=C(Nc1nccs1)c1ccc(-c2nc3ccc4[nH]ncc4c3c3c2CCCC3)cc1,MV4-11,resazurin,,72 h,GI50,0.743 µM
O=C(CCCCCCC(=O)Nc1ccccc1)NO,HBL1,ATP luminescence,1 µM,5 days,viability,10.7%
OCc1ccc(N(Cc2ccc(F)cc2)Cc2ccc(F)cc2)cc1Cl,RBE,ATP luminescence,46 µM,72 h,inhibition,78%
